A short description of data set [1]: Growth inhibition of human NCI60 cells after 3 days by crystal violet staining. Conditions: NCI60, 72 h. The data set is classed as functional.
Another data set deals with HCT-15. The experiment in a line: Growth inhibition of human HCT15 cells after 3 days by crystal violet staining. Format: functional. As to conditions: HCT-15, 72 h.
A further data set concerns NCI-H460. The experiment in a line: Growth inhibition of human NCI-H460 cells after 3 days by crystal violet staining. Format: functional. Conditions: NCI-H460, 72 h.
In data set [2] the test system is HUVEC. The experiment in a line: Vascular disrupting activity in HUVEC assessed as change in cell morphology with detachment form substrate after 1 hr by crystal violet staining-based inverted light microscopy. Format: functional, Homo sapiens. Summed up: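 HUVEC treated for 1 h with compound; morphology (cell retraction, rounding, detachment from substrate) examined by light microscopy.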

Data set [3] deals with HUVEC. The experiment in a line: Cytotoxicity against HUVEC after 72 hrs by crystal violet staining. Format: functional, cell-based, Homo sapiens.
The test system of data set [4] is HUVEC. The data set is described as follows: Vascular disrupting activity in HUVEC assessed as appearance of blebbing morphology of rounded cells at 0.1 uM after 1 hr by FITC-onjugated DAPI staining-based immunofluorescence assay. The data set is classed as functional, cell-based. Conditions: Homo sapiens. The method in brief: (§1)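 HUVEC exposed to vehicle or compound (0.1-1 μM range) for 1 h, then tubulin cytoskeleton examined by immunofluorescence for microtubule disorganization and blebbing of rounded cells.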

Data set [5] concerns HUVEC. The experiment in a line: Vascular disrupting activity in HUVEC assessed as disorganization of microtubule at 0.1 uM after 1 hr by FITC-onjugated DAPI staining-based immunofluorescence assay. The data set is classed as functional, cell-based. Conditions: Homo sapiens. Summed up: as §1
Data set [6] relates to HUVEC. The experiment in a line: Cytotoxicity against HUVEC after 1 hr by crystal violet staining. The data set is classed as functional, cell-based, Homo sapiens.
The nature of data set [7]: Dissociation constant, pKa of the compound. The data set is classed as physicochemical.
In data set [8] the test system is MDA-MB-435. The experiment in a line: Induction of necrosis in central region of human MDA-MB-435 cells exenografted in NCr nu/nu mouse at 80 mg/kg, ip administered as single dose measured after 24 hrs by haematoxylin/eosin staining-based histopathological analysis. The data set is classed as functional, organism-based. Also noted: dose 80 mg/kg.
Data set [9] deals with MDA-MB-435. The data set is described as follows: Induction of necrosis in central region of human MDA-MB-435 cells exenografted in NCr nu/nu mouse at 20 mg/kg, ip administered as single dose measured after 24 hrs by haematoxylin/eosin staining-based histopathological analysis. Set-up: dose 20 mg/kg. The data set is classed as functional, organism-based.
Data set [10] relates to HUVEC. The data set is described as follows: Vascular disrupting activity in HUVEC assessed as appearance of blebbing morphology of rounded cells after 1 hr by FITC-onjugated DAPI staining-based immunofluorescence assay. Format: functional, cell-based. As to conditions: Homo sapiens. The method in brief: as §1
Data set [11] concerns HUVEC. The data set is described as follows: Vascular disrupting activity in HUVEC assessed as disorganization of microtubule after 1 hr by FITC-onjugated DAPI staining-based immunofluorescence assay. Format: functional, cell-based. As to conditions: Homo sapiens. The method in brief: as §1
The test system of data set [12] is HUVEC. The data set is described as follows: Vascular disrupting activity in HUVEC assessed as disruption of capillary-like structure formation on permissive matrix at 0.1 uM after 1 hr by microscopy. As to conditions: Homo sapiens. Format: functional, cell-based. Summed up:
(§2)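 HUVEC seeded on 3D Matrigel form capillary-like cord networks by 24 h; compound then added to formed cords and images taken 1 h later to assess cord disruption and shortening.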

For a further data set, the system named is Mus musculus. The experiment in a line: Vascular disrupting activity in C57BL/6N mouse assessed as rapid decrease in FGF2-induced vessel formation on permissive matrix at 20 m/kg, ip after 1 hr by FTC-conjugated staining based confocal microscopy. The data set is classed as functional, organism-based. Summed up: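 Matrigel plug containing FGF-2 implanted in mice, vessels allowed to form over 7 days (plug without FGF-2 as negative control). Single ip dose given, then functional perfused vessels visualized 1 h later with FITC-isolectin B4 by confocal microscopy; at least three images per sample, n = 5.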

Data set [13] relates to HUVEC. The data set is described as follows: Vascular disrupting activity in HUVEC assessed as disruption of capillary-like structure formation on permissive matrix at 1 uM after 1 hr by microscopy. Format: functional, cell-based. As to conditions: Homo sapiens. The method in brief:
as §2

Molecules are shown by their SMILES. Activity calls are given as the source filed them. The calls are words filed in the database; no cut-off is given here. Bounds are passed on as bounds.

Take `COc1ccc(-c2nccn2-c2cc(OC)c(OC)c(OC)c2)cc1`: the GI50 is 4.57 µM in data set [1], 1.15 µM with HCT-15 and 1.58 µM in the data set on NCI-H460.
For `COc1ccc(/C=C\c2cc(OC)c(OC)c(OC)c2)cc1O` [COMBRETASTATIN A4], the IC50 amounted to 0.01 µM in the data set on HUVEC [2] (Homo sapiens, HUVEC, 1 h); 0.005 µM in the data set with HUVEC [3] (Homo sapiens, HUVEC, 72 h); 0.4 µM with HUVEC [6] (Homo sapiens, HUVEC, 1 h). The values for the GI50 (in [1]; in the data set on HCT-15; in the data set on NCI-H460) were 0.1 µM, < 0.01 µM and < 0.01 µM, respectively. Further, the outcome in the data set with HUVEC [4] and in the data set with HUVEC [5] was Active.
For the molecule `COc1cc(-n2ccnc2-c2ccc3ccccc3c2)cc(OC)c1OC`, the results for the GI50 (in data set [1]; in the data set with HCT-15; with NCI-H460) were 0.151 µM, 0.051 µM and 0.037 µM, respectively.
In the case of `COc1ccc(-c2cncn2-c2cc(OC)c(OC)c(OC)c2)cc1F`, the IC50 stood at 17.3 µM in the data set on HUVEC [2] (Homo sapiens, HUVEC, 1 h); 0.45 µM in the data set with HUVEC [3] (Homo sapiens, HUVEC, 72 h); 17 µM in the data set with HUVEC [6] (Homo sapiens, HUVEC, 1 h). Moreover, the GI50 is 0.0398 µM in [1], < 0.01 µM with HCT-15 and < 0.01 µM in the data set on NCI-H460.
`COc1cc(-n2cncc2-c2ccc(N(C)C)cc2)cc(OC)c1OC`: the GI50 in the data set with HCT-15 came to 0.036 µM; with NCI-H460, 0.079 µM.
For `COc1cc(-n2ccnc2-c2ccc(N(C)C)cc2)cc(OC)c1OC` the same measures were 0.08 µM and 0.27 µM.
Take `COc1ccc(-c2cncn2-c2cc(OC)c(OC)c(OC)c2)cc1` [listing 1 of 2 here]: the figures for the IC50 in the data set on HUVEC [2] (huvec), in the data set with HUVEC [3] (huvec) and in the data set on HUVEC [6] (huvec) were 0.95 µM, 0.54 µM and 20 µM, respectively. For the same molecule, the pKa in data set [7] was 6.82.
Regarding `COc1cc(-n2cncc2-c2ccc3ccccc3c2)cc(OC)c1OC` [listing 1 of 3 here], the IC50 was 41.5 µM in the data set with HUVEC [2] (huvec), 0.54 µM with HUVEC [3] (huvec) and 28.3 µM in the data set with HUVEC [6] (huvec). Besides, the figures for the 50% growth inhibitory concentration (GI50) (in [1]; with HCT-15; with NCI-H460) were 0.0724 µM, 0.017 µM and 0.018 µM, respectively.
Turning to `COc1cc(-n2cncc2-c2ccc3ccccc3c2)cc(OC)c1OC` [listing 2 of 3 here], the figures for the IC50 with HUVEC [2] (huvec), with HUVEC [3] (huvec) and with HUVEC [6] (huvec) were 0.04 µM, 0.11 µM and 2.1 µM, respectively. The pKa in data set [7] worked out at 5.58.
With `COc1ccc(-c2cncn2-c2cc(OC)c(OC)c(OC)c2)cc1` [listing 2 of 2 here], the IC50 amounted to 6.53 µM in the data set on HUVEC [2] (huvec); 0.6 µM in the data set with HUVEC [3] (Homo sapiens, HUVEC, 72 h); 36.1 µM in the data set with HUVEC [6] (Homo sapiens, HUVEC, 1 h). The GI50 in data set [1] is 0.257 µM; in the data set on HCT-15, 0.17 µM; in the data set on NCI-H460 it was 0.363 µM.
On to `COc1cc(-n2cncc2-c2ccc3ccccc3c2)cc(OC)c1OC` [listing 3 of 3 here], for which the result with MDA-MB-435 [8], with MDA-MB-435 [9], in the data set with HUVEC [12], in the data set on Mus musculus and in the data set on HUVEC [13] was Active. The Activity entry in the data set on HUVEC [10] and with HUVEC [11] was “Dose-dependent effect” in each case.
